Measured values published in ChEMBL document CHEMBL3784952, “Design, discovery, modelling, synthesis, and biological evaluation of novel and small, low toxicity s-triazine derivatives as HIV-1 non-nucleoside reverse transcriptase inhibitors” (Bioorg Med Chem, 2016).
pIC50: −log10 of the molar value. “And” between values parts separate entries of the source, which are not always exact repeats. Identical values can stand only once.

Key:
[1] = test system: Human immunodeficiency virus 1; assay: Antiviral activity against HIV1 virus-like particles harboring wild type reverse transcriptase infected in human U2OS cells after 24 hrs by Renilla luciferase assay; assay type: functional, organism-based; details: for pIC50: read-out: IC50
Summary of the method: (§1)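 U2OS cells seeded 5 × 10^4 per well, infected next day with HIV-1 VLPs carrying wt or mutant RT at MOI 0.01 with polybrene 6 μg/mL plus compound; 1 h at 37 °C, washed, compound-containing media 24 h, then compound-free media 24 h. Lysate Gluc activity (Renilla luciferase reagent) normalised to protein.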

[2] = Cytotoxicity against human U2OS cells assessed as reduction of cell viability after 48 hrs; assay type: cell-based
Summary of the method: (§2)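 Impedance-based real-time viability: U2OS (3.5 × 10^3) or TZM-bl (8.5 × 10^3) cells seeded on electrode plates, compounds in DMSO added 24 h later (final DMSO 0.5%), cell index recorded over a further 48 h. CC50 = concentration lowering cell index by 50% relative to DMSO-only cells.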

[3] = (§3) Cytotoxicity against human U2OS cells assessed as cell viability at 50 uM after 48 hrs relative to control; assay type: cell-based; details: U2OS cells, read-out: Activity
Summary of the method: (§4)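 U2OS cells seeded at 3.5 × 10^3 on electrode plates; after 24 h compound added at a single concentration (final DMSO 0.5%) and impedance cell index followed for 48 h. Graded against DMSO-treated cells: >50% reduction toxic, 20-50% moderately toxic, ≤20% non-toxic.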

[4] = target: Human immunodeficiency virus type 1 reverse transcriptase (Human immunodeficiency virus 1) (UniProt Q72547); assay: Inhibition of recombinant HIV1 reverse transcriptase using 234-nt long RNA/18-mer DNA oligonucleotide as template/primer assessed as remaining activity at 50 uM preincubated for 15 mins followed by incubation with template/primer for 40 mins by liquid scintillation counting in presence of alpha[P33]-dCTP relative to control
[5] = target: Human immunodeficiency virus type 1 reverse transcriptase (Human immunodeficiency virus 1) (UniProt Q72547); assay: Inhibition of recombinant HIV1 reverse transcriptase using 234-nt long RNA/18-mer DNA oligonucleotide as template/primer assessed as remaining activity at 200 uM preincubated for 15 mins followed by incubation with template/primer for 40 mins by liquid scintillation counting in presence of alpha[P33]-dCTP relative to control
[6] = target: Human immunodeficiency virus type 1 reverse transcriptase (Human immunodeficiency virus 1, UniProt Q72547); assay: Inhibition of HIV1 reverse transcriptase using 234-nt long RNA/18-mer DNA oligonucleotide as template/primer preincubated for 15 mins followed by incubation with template/primer for 40 mins by liquid scintillation counting in presence of alpha[P33]-dCTP; details: read-out: IC50
[7] = test system: Human immunodeficiency virus 1; assay: Antiviral activity against HIV1 virus-like particles harboring wild type reverse transcriptase infected in human U2OS cells assessed as remaining viral activity at 50 uM after 24 hrs by Renilla luciferase assay relative to control; assay type: functional; summary of the method: as §1
[8] = test system: Human immunodeficiency virus 1; assay: Antiviral activity against HIV1 virus-like particles harboring wild type reverse transcriptase infected in human U2OS cells assessed as remaining viral activity at 5 uM after 24 hrs by Renilla luciferase assay relative to control; assay type: functional; summary of the method: as §1
[9] = (§5) Cytotoxicity against human U2OS cells assessed as cell viability at 5 uM after 48 hrs relative to control; assay type: cell-based; details: U2OS cells, read-out: Activity; summary of the method: as §4
[10] = test system: Human immunodeficiency virus 1; assay: Antiviral activity against HIV1 virion infected in human TZM-bl cells after 48 hrs by firefly luciferase assay; assay type: functional, organism-based; details: Human immunodeficiency virus 1, TZM-bl, 48 h; read-out: IC50
Summary of the method: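 TZM-bl cells (LTR-driven firefly luciferase), 5 × 10^4 per well, infected next day with ACH-2-derived HIV-1 stock (PMA-induced; 30 ng p24 per well) plus compound for 2 h at 37 °C; medium then replaced with compound-containing medium for 48 h.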

[11] = test system: U2OS; assay: as §3; assay type: cell-based; details: u2os, 48 h, 50 µM; summary of the method: as §4
[12] = test system: U2OS; assay: as §5; assay type: cell-based; details: u2os, 48 h, 5 µM; summary of the method: as §4
[13] = Cytotoxicity against human TZM-bl cells assessed as reduction of cell viability after 48 hrs; assay type: cell-based; summary of the method: as §2
[14] = Human immunodeficiency virus 1, U2OS, 24 h

SMILES | pIC50 [1, 14] | CC50 at 48 h [2] [µM] | viability at 48 h, 50 µM [3] [%] | Activity [4] | Activity [5] | pIC50 [6] | Activity [7] [%] | Activity [8] | viability at 48 h, 5 µM [9] [%] | pIC50 [10] | Activity [11] | Activity [12] | CC50 at 48 h [13] [µM] | IC50 ([1]; u2os) | pIC50 ([1]; u2os)
Cc1ccc2[nH]c(=O)c(CN(CCCO)C(=S)NC[C@@H]3CCCO3)cc2c1 | < 4.30 | > 50 | 108 | 98% | 108% | < 3.70 | 68 |  |  |  |  |  |  |  | 
COc1ccc(Nc2nc(Nc3ccc(OC)cc3)nc(NC3CCCC3)n2)cc1 | < 5.30 | > 50 | 67 | 94% | 98% | < 3.70 | 30 | 94% | 87 |  |  |  |  |  | 
Cc1ccc(Nc2nc(NCC3CCCO3)nc(Nc3ccc(C)cc3)n2)cc1 (stereo in doubt; 8(n.p)) [listing 1 of 2 here] |  |  |  | 59% | 53% |  |  |  |  |  |  |  |  |  | 
Cc1ccnc2c1NC(=O)c1cccnc1N2C1CC1 [NEVIRAPINE] |  | > 100 |  | 13.7% | 9% |  |  | 0.5% |  | 7.59 | Non-toxic | Non-toxic | > 100 |  | 
Cc1ccc(Nc2nc(COc3ccc(Cl)cc3)nc(=N)[nH]2)cc1 | < 4.30 | > 50 | 76 | 79% | 86% | < 3.70 | 82 | 125% | 93 |  |  |  |  |  | 
Cc1c(CCC(=O)NCC(=O)NCC(=O)O)c(=O)oc2c(C)c(O)ccc12 | < 4.30 | > 50 | 99 | 92% | 93% | < 3.70 | 94 |  |  |  |  |  |  |  | 
Cc1ccc(Nc2nc(Nc3ccc(C)cc3)nc(Nc3ccc(C)cc3)n2)cc1 |  | > 50 |  |  |  |  |  |  |  |  |  |  | > 50 | Not Active | 
Cc1ccc(Nc2nc(NCC3CCCO3)nc(Nc3ccc(C)cc3)n2)cc1 (single isomer, unassigned; isomer 2) |  |  |  |  |  |  |  |  |  |  |  |  | > 50 |  | 4.49
Cc1ccc(Nc2nc(NCC3CCCO3)nc(Nc3ccc(C)cc3)n2)cc1 (single isomer, unassigned; isomer 1) |  |  |  |  |  |  |  |  |  |  |  |  |  |  | 4.74
Cc1ccc(Nc2nc(NCC3CCCO3)nc(NCC3CCCO3)n2)cc1 (stereo not drawn) |  | > 50 |  |  |  |  |  |  |  |  |  |  | > 50 | Not Active | 
Cc1ccccc1Nc1nc(Cn2ccc(C(F)(F)F)cc2=O)nc(=N)[nH]1 | < 4.30 | > 50 | 105 | 88% | 89% | < 3.70 | 101 |  |  |  |  |  |  |  | 
Cc1ccccc1Nc1nc(N)nc(CN(C)Cc2ccc(F)cc2)n1 | < 4.30 | > 50 | 84 | 103% | 89% | < 3.70 | 53 | 151% | 96 |  |  |  |  |  | 
CCCn1c(NCCN(CC)CC)nc2c1c(=O)[nH]c(=O)n2C | < 4.30 | > 50 | 101 | 89% | 103% | < 3.70 | 128 |  |  |  |  |  |  |  | 
Nc1nc(COC(=O)c2c[nH]c3ccccc23)nc(Cc2ccc(F)cc2)n1 | < 4.30 | > 50 | 101 | 86% | 87% | < 3.70 | 118 |  |  |  |  |  |  |  | 
CCOC(=O)c1[nH]c2ccc(F)cc2c1NC(=O)NC1CCCCC1 | < 4.30 | > 50 | 103 | 81% | 42% | < 4.30 | 84 |  |  |  |  |  |  |  | 
c1coc(CNc2nc(NCc3ccco3)c3nc(NCc4ccco4)[nH]c3n2)c1 | < 4.30 | > 50 | 116 | 92% | 102% | < 3.70 | 104 |  |  |  |  |  |  |  | 
CNc1nc(Nc2ccc(C)cc2)nc(Nc2ccc(C)cc2)n1 | < 5.30 | > 5 | 46 | 85% and 86% | 79% and 82% | < 3.70 |  | 84% and 80% | 96 |  | 40% | 91% |  |  | 
Cc1ccc(Nc2nc(N)nc(COC(=O)c3cnc4ccccc4n3)n2)cc1 | < 4.30 | > 50 | 103 | 82% | 54% | < 3.70 | 75 |  |  |  |  |  |  |  | 
O=C1NC(=S)N(CCC2=CCCCC2)C(=O)/C1=C\NCCO | < 4.30 | > 50 | 98 | 92% | 78% | < 3.70 | 54 |  |  |  |  |  |  |  | 
Cc1ccc(Nc2nc(NCC3CCCO3)nc(Nc3ccc(C)cc3)n2)cc1 (stereo in doubt; 8(n.p)) [listing 2 of 2 here] |  |  | 66 |  |  | 3.98 | 5.2 | 20% | 90 |  |  |  |  |  | 6.48
Nc1c(NCCO)cc(Nc2ccccc2)c2c1C(=O)c1ccccc1C2=O | < 5.30 | > 5 | 42 | 90% | 66% | < 3.70 |  | 111% | 99 |  |  |  |  |  | 
